Data set [1] relates to Acinetobacter baumannii. Kind of data set: Potentiation of Clarithromycin antibacterial activity against Acinetobacter baumannii AB5075 assessed as clarithromycin MIC at 10 uM incubated for 16 hrs by broth microdilution method. Format: functional.
In data set [2] the test system is Acinetobacter baumannii. Kind of data set: Potentiation of Clarithromycin antibacterial activity against Acinetobacter baumannii AB5711 assessed as clarithromycin MIC at 10 uM incubated for 16 hrs by broth microdilution method. The class given is functional. For orientation: Broth dilution looks for growth in wells or tubes with falling amounts of substance.
In data set [3] the test system is Acinetobacter baumannii. Kind of data set: Potentiation of Azithromycin antibacterial activity against Acinetobacter baumannii AB5075 assessed as azithromycin MIC at 5 uM incubated for 16 hrs by broth microdilution method. The class given is functional.
The subject of data set [4] is Acinetobacter baumannii. Kind of data set: Potentiation of Clarithromycin antibacterial activity against Acinetobacter baumannii AB4498 assessed as clarithromycin MIC at 10 uM incubated for 16 hrs by broth microdilution method. The class given is functional.
Data set [5] has as its system Acinetobacter baumannii. Briefly: Potentiation of Clarithromycin antibacterial activity against Acinetobacter baumannii AB3560 assessed as clarithromycin MIC at 10 uM incubated for 16 hrs by broth microdilution method. Format: functional.
The test system of data set [6] is Acinetobacter baumannii. Briefly: Potentiation of Clarithromycin antibacterial activity against Acinetobacter baumannii AB5075 assessed as clarithromycin MIC at 1.5 uM incubated for 16 hrs by broth microdilution method. The class given is functional. The method, boiled down: (§1)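 Checkerboard-style potentiation by broth microdilution. 6 h day cultures in CAMHB diluted to 5×10^5 CFU/mL. Adjuvant added from 10 mM DMSO stock at fixed concentration throughout. […] Controls: antibiotic alone, adjuvant alone, media only. Incubated stationary at 37 °C for 16 h. MIC is lowest concentration with no visible growth; fold reduction taken against the antibiotic-alone lane.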

For data set [7], the system named is Escherichia coli. Kind of data set: Potentiation of Clarithromycin antibacterial activity against Escherichia coli ATCC 25922 assessed as clarithromycin MIC at 3.75 uM incubated for 16 hrs by broth microdilution method. The class given is functional.
The test system of data set [8] is Acinetobacter baumannii. Briefly: Potentiation of rifampicin antibacterial activity against Acinetobacter baumannii AB5075 assessed as rifampicin MIC at 5 uM incubated for 16 hrs by broth microdilution method. The class given is functional. The method, boiled down: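 A. baumannii AB5075 6 h day cultures in CAMHB subcultured to 5×10^5 CFU/mL; adjuvant added from 10 mM DMSO stock at fixed concentration, then rifampicin (DMSO) twofold serially diluted in adjuvant-containing broth. Antibiotic-alone and adjuvant-alone control lanes.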

Data set [9] relates to Acinetobacter baumannii. Briefly: Potentiation of Clarithromycin antibacterial activity against Acinetobacter baumannii AB5075 assessed as clarithromycin MIC at 2.5 uM incubated for 16 hrs by broth microdilution method. The class given is functional.
The nature of data set [10]: Stability of compound in human plasma assessed as parent compound remaining measured at 4 hrs. Format: ADME, cell-free. Put shortly: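 Compound at 20 μM final in human plasma (from 10 mM DMSO stock), 37 °C; aliquots at 0, 30, 60, 120, 240 min quenched in internal standard in 1:1 ACN/MeOH, centrifuged, supernatant analysed by UPLC-MRM. Peak-area ratio to internal standard expressed as % parent remaining relative to 0 min; half-life calculated.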

In data set [11] the test system is Acinetobacter baumannii. Kind of data set: Potentiation of Clarithromycin antibacterial activity against Acinetobacter baumannii AB3785 assessed as clarithromycin MIC at 10 uM incubated for 16 hrs by broth microdilution method. Format: functional.
Data set [12] is described as follows: Therapeutic index, ratio of IC50 for antiproliferative against human HepG2 cells assessed as reduction in cell viability to MIC for potentiation of Clarithromycin antibacterial activity against Acinetobacter baumannii […] assessed as clarithromycin MIC. The class given is toxicity, cell-based. The following applies: read-out: TI.
For data set [13], the system named is Acinetobacter baumannii. Briefly: Antibacterial activity against Acinetobacter baumannii AB5075 assessed as reduction in bacterial growth incubated for 16 hrs by broth microdilution method. Format: functional.
Data set [14] deals with Acinetobacter baumannii. Kind of data set: Potentiation of Azithromycin antibacterial activity against Acinetobacter baumannii AB5075 assessed as azithromycin MIC at 10 uM incubated for 16 hrs by broth microdilution method. Format: functional.
Data set [15] deals with Acinetobacter baumannii. Kind of data set: Potentiation of rifampicin antibacterial activity against Acinetobacter baumannii AB5075 assessed as rifampicin MIC at 20 uM incubated for 16 hrs by broth microdilution method. The class given is functional.
For data set [16], the system named is Acinetobacter baumannii. Briefly: Potentiation of Clarithromycin antibacterial activity against Acinetobacter baumannii AB5075 assessed as fold reduction in clarithromycin MIC at 7.5 uM incubated for 16 hrs by broth microdilution method. The class given is functional. Put shortly: as §1
The test system of data set [17] is Escherichia coli. Kind of data set: Antibacterial activity against Escherichia coli ATCC 25922 assessed as inhibition of bacterial growth incubated for 16 hrs by broth microdilution method. Format: functional. Put shortly:
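Standalone MIC by broth microdilution. 6 h day cultures in cation-adjusted Mueller-Hinton broth (CAMHB) diluted to 5×10^5 CFU/mL. Compound added from 10 mM DMSO stock to 200 μM (highest concentration), then twofold serial dilution. Incubated stationary at 37 °C for 16 h.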

The test system of another data set is Pseudomonas aeruginosa. Briefly: Potentiation of Clarithromycin antibacterial activity against Pseudomonas aeruginosa PAO1 assessed as clarithromycin MIC at 20 uM incubated for 16 hrs by broth microdilution method. The class given is functional. Put shortly:
as §1

The results in this text go back to ChEMBL document CHEMBL5360562 (Eur J Med Chem, 2023).

Structures are written as SMILES.

With `Cl.Cl.Nc1nc(-c2ccc(NC(=O)Nc3cccc(-c4c[nH]c(N)n4)c3F)cc2F)c[nH]1`, the MIC in the data set on Acinetobacter baumannii [1] is at most 0.062 µg/mL; in the data set on Acinetobacter baumannii [2] it was at most 0.062 µg/mL; in the data set with Acinetobacter baumannii [3], 1 µg/mL; in the data set on Acinetobacter baumannii [4] it was at most 0.062 µg/mL; with Acinetobacter baumannii [5] it was at most 0.062 µg/mL; in the data set with Acinetobacter baumannii [6], 2 µg/mL. The MIC with Escherichia coli [7] is 0.125 µg/mL; in the data set with Acinetobacter baumannii [8], 0.125 µg/mL; in the data set with Acinetobacter baumannii [9], 0.125 µg/mL; with Acinetobacter baumannii [11], at most 0.062 µg/mL; with Acinetobacter baumannii [13] it was above 200 µM; in the data set with Acinetobacter baumannii [14], 0.125 µg/mL. Besides, the figures for the MIC in the data set on Acinetobacter baumannii [15], with Escherichia coli [17] and in the data set on Pseudomonas aeruginosa were 0.001 µg/mL, 12.5 µM and 16 µg/mL, respectively. Moreover, the Stability in data set [10] is given as 76%. Besides, in [12], the selectivity ratio was found to be 287. Also, the “fold change (FC)” value in the data set with Acinetobacter baumannii [16] is reported as “>=512”.

A word on the MIC: it is the lowest concentration found to suppress growth.
